According to ChEMBL document CHEMBL1126728, “Synthesis and biochemical evaluation of the CBI-PDE-I-dimer, a benzannelated analog of (+)-CC-1065 that also produces delayed toxicity in mice” (J Med Chem, 1993):

Experiments:
Mus musculus [1] = test: in vivo percent increase in lifespan (ILS) at the optimum dose in L1210 cells; assay type: functional
Summary of the method: (§1)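 L1210 leukemia, passaged in syngeneic DBA/2 female mice, was implanted i.p. at 10^6 cells/mouse on day 0; one i.v. dose on day 1 (2% DMA/10% Emulphor EL-620P/88% water); 6 mice per group; dose-response run. Optimal dose = greatest efficacy with ≤15% drug-related deaths. %ILS = (median survival treated/median survival vehicle control − 1) × 100, counting long-term survivors.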

Mus musculus [2] = test: Optimum antitumor dose (OD) against L1210 mouse leukemia cells implanted intraperitoneally in CD2F1 mice; assay type: functional
Summary of the method: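 L1210 cells passaged in DBA/2 female mice, implanted ip (10^6 cells/mouse) in CD2F1 mice, 6 per group, on day 0. Single iv dose 24 h later (day 1) in 2% DMA, 10% Emulphor EL-620P, 88% sterile water; dose response run. Optimum dose (µg/kg) is the dose giving greatest ILS (median survival) with ≤15% drug-related deaths.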

Mus musculus [3] = test: Median day of death (MDD) in normal (Non tumor bearing) mice treated with a single i.v. dose at 200 ug/kg; assay type: functional
Summary of the method: (§2)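 Non-tumor-bearing mice got one intravenous injection in a vehicle of 2% DMA, 10% Emulphor EL-620P and 88% sterile water. Survival was followed for 90 days, which ended the experiment. Six mice per dose group; the value is the median day of death. Deaths after more than 28 days counted as delayed.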

L1210 [4] = test: In vitro cytotoxicity against mouse leukemia L1210 cells was determined; assay type: functional, cell-based
Summary of the method: (§3)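 L1210 mouse leukemia cells in RPMI 1634 supplemented with 5% fetal calf serum, 0.075% sodium bicarbonate, penicillin and streptomycin. Drug added to cultures at about 5 × 10^3 cells/mL, incubated 3 days at 37 °C. Cell number counted with a Coulter counter; IC50 in nM, run side by side with the corresponding CPI analog.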

Mus musculus [5] = test: Median day of death (MDD) in normal (Non tumor bearing) mice treated with a single i.v. dose at 50 ug/kg; assay type: functional; summary of the method: as §2
Mus musculus [6] = test: Median day of death (MDD) in normal (Non tumor bearing) mice treated with a single i.v. dose at 25 ug/kg; assay type: functional; summary of the method: as §2
Mus musculus [7] = test: Median day of death (MDD) in normal (Non tumor bearing) mice treated with a single i.v. dose at 400 ug/kg; assay type: functional; summary of the method: as §2
Mus musculus [8] = test: Optimum antitumor dose (OD) against L1210 mouse leukemia cells implanted intraperitoneally in CD2F1 mice (Highest dose tested); assay type: functional; summary of the method: as §1
L1210 [9] = test: In vitro cytotoxicity against mouse leukemia L1210 cells; assay type: functional, cell-based; summary of the method: as §3
Mus musculus [10] = test: Median day of death (MDD) in normal (Non tumor bearing) mice treated with a single i.v. dose at 100 ug/kg; assay type: functional; summary of the method: as §2

For `Cc1c[nH]c2c1[C@@]13CC1CN(C(=O)c1cc4cc(NC(=O)c5cc6ccccc6[nH]5)ccc4[nH]1)C3=CC2=O` (some centres not stated), the ILS (Mus musculus [1]) was 83%, the OD (Mus musculus [2]) was 0.1 mg/kg and the MDD (Mus musculus [3]) was 3.

In the case of `OC1=CC2=NCC3C[C@@]23c2ccccc21` (some centres not stated), the IC50 (L1210 [4]) is reported as 230 nM.

`COc1c(O)c2c(c3cc(C(=O)N4CCc5c4c(O)c(OC)c4[nH]c(C(=O)N6C[C@H]7C[C@@]78C6=CC(=O)c6[nH]cc(C)c68)cc54)[nH]c13)CCN2C(N)=O` [(+)-CC-1065] was tested, and the MDD (Mus musculus [5]) was 41 and the MDD (Mus musculus [6]) was 42.

`COc1c(O)c2c(c3cc(C(=O)N4CCc5c4c(O)c(OC)c4[nH]c(C(=O)N6CC7C[C@]78C6=CC(=O)c6ccccc68)cc54)[nH]c13)CCN2C(N)=O` (single isomer, unassigned; (-)) gave an MDD (Mus musculus [7]) of 5, an IC50 (L1210 [4]) of 0.01 nM and an ILS (Mus musculus [1]) of 6%. It also gave an OD (Mus musculus [2]) of 0.2 mg/kg.

`O=C1C=C2N(C(=O)c3cc4ccccc4[nH]3)CC3C[C@@]23c2ccccc21` (single isomer, unassigned; (+)) was tested, and the IC50 (L1210 [4]) was 0.1 nM, the ILS (Mus musculus [1]) was 50% and the OD (Mus musculus [2]) was 0.8 mg/kg.

For `O=C(Nc1ccc2[nH]c(C(=O)N3CC4C[C@]45C3=CC(=O)c3ccccc35)cc2c1)c1cc2ccccc2[nH]1` (single isomer, unassigned; (-)), the IC50 (L1210 [4]) was 0.3 nM, the ILS (Mus musculus [1]) was 50% and the OD (Mus musculus [8]) was 1.6 mg/kg.

In the case of `CC(=O)N1CC2C[C@@]23C1=CC(=O)c1ccccc13` (single isomer, unassigned; (+)), the IC50 (L1210 [4]) is reported as 5 nM.

`O=C(Nc1ccc2[nH]c(C(=O)N3CC4C[C@@]45C3=CC(=O)c3ccccc35)cc2c1)c1cc2ccccc2[nH]1` (single isomer, unassigned; (+)) showed an IC50 (L1210 [4]) of 0.006 nM, an ILS (Mus musculus [1]) of 67% and an OD (Mus musculus [2]) of 0.1 mg/kg. The MDD (Mus musculus [3]) was 7.

With `OC1=CC2=NCC3C[C@]23c2ccccc21` (some centres not stated) the IC50 (L1210 [9]) was 6600 nM.

`O=C1C=C2N(C(=O)c3cc4ccccc4[nH]3)CC3C[C@]23c2ccccc21` (single isomer, unassigned; (-)) gave an IC50 (L1210 [4]) of 12 nM.

Molecule `COc1c(O)c2c(c3cc(C(=O)N4CCc5c4c(O)c(OC)c4[nH]c(C(=O)N6CC7C[C@@]78C6=CC(=O)c6ccccc68)cc54)[nH]c13)CCN2C(N)=O` (some centres not stated) has an MDD (Mus musculus [7]) of 5, an IC50 (L1210 [4]) of 0.02 nM and an ILS (Mus musculus [1]) of 28%. The MDD (Mus musculus [5]) was 42, the MDD (Mus musculus [6]) was 48 and the MDD (Mus musculus [10]) was 41. It also gave an OD (Mus musculus [2]) of 0.2 mg/kg and an MDD (Mus musculus [3]) of 38.

For `CC(=O)N1CC2C[C@]23C1=CC(=O)c1ccccc13` (single isomer, unassigned; (-)), the IC50 (L1210 [4]) was 70 nM.
